Assay results from ChEMBL document CHEMBL3397022, “Absolute structures and bioactivities of euryspongins and eurydiene obtained from the marine sponge Euryspongia sp. collected at Iriomote Island” (Bioorg Med Chem, 2015).

What was measured:
[1] = target: T1, Tyrosine-protein phosphatase non-receptor type 1 (Homo sapiens, UniProt P18031); test: Inhibition of PTP1B (unknown origin) using pNPP as substrate incubated for 10 mins prior to substrate addition measured after 30 mins by microplate reader analysis
T1 sequence (P18031 whole entry): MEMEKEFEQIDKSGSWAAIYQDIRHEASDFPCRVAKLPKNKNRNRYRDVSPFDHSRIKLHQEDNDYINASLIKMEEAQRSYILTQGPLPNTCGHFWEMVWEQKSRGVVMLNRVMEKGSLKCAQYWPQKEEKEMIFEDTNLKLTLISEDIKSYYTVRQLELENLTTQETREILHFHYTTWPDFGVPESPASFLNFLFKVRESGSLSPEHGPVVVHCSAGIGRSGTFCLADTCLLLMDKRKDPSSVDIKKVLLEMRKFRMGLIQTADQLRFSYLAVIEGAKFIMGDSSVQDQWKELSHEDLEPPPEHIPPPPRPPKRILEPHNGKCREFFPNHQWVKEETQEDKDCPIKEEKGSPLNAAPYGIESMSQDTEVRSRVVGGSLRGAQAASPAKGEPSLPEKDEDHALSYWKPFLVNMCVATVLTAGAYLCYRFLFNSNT

[2] = Cytotoxicity against human HCT15 cells after 48 hrs by MTT assay; format: cell-based; details: HCT-15, 48 h
Method in brief: (§1)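 Cells grown exponentially in RPMI-1640 with 10% FBS, penicillin and streptomycin at 37 °C, 5.0% CO2. Seeding: HCT-15 at 1.0 × 10^4 cells/well, Jurkat at 2.0 × 10^4 cells/well. Samples added in MeOH and incubated 48 h at 37 °C. MTT and lysis solution (40% DMF, 20% SDS, 2.0% acetic acid, 0.030% HCl) added, then shaken overnight at room temperature. Read at 570 nm.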

Jurkat = test: Cytotoxicity against human Jurkat cells after 48 hrs by MTT assay; format: cell-based; method in brief: as §1
[3] = Cytotoxicity against human HuH7 cells […] by MTT assay; format: cell-based; details: Huh-7
Method in brief: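 Huh-7 MTT assay: after sample treatment, MTT (5.0 mg/mL stock in saline) added for 90 min at 37 °C. Plate centrifuged at 300 × g for 5 min and supernatant removed. Cells solubilized in 0.040 N HCl in 2-propanol. Absorbance read at 590 nm; survival (%) calculated relative to untreated control.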

Row | SMILES | IC50 [1] [µM] | IC50 [2] [µM] | IC50 (Jurkat) [µM] | IC50 [3] [µM]
1 | CC1=C[C@@H]2CC(C)(C)[C@H]1C[C@@H](O)c1ccoc12 | > 40 | > 40 | > 40 | > 100
2 | C=C/C=C(/CO)c1cc(O)ccc1O | > 50 | > 50 | > 50 | 
3 | CC1=C[C@@H]2CC(C)(C)[C@H]1/C=C\c1ccoc12 [REL-DEHYDROEURYSPONGIN A] |  | > 45 | > 45 | > 100
4 | CC1=C[C@@H]2CC(C)(C)[C@H]1C[C@@H](O)C1=CC(=O)O[C@H]12 | > 40 | > 40 | > 40 | 

More lines, main results first:

Row | IC50 [1] [µM] | SMILES | IC50 [2] [µM] | IC50 (Jurkat) [µM] | IC50 [3] [µM]
5 | > 40 | C=C/C=C1/CO[C@]2(OC)CC[C@@H](O)[C@@H](O)[C@@H]12 | > 40 | > 40 | 
6 | > 35 | CO[C@@]12OC(=O)C=C1[C@H](O)C[C@H]1C(C)=C[C@@H]2CC1(C)C | > 35 | > 35 | 
